Bioassay records deposited in PubChem BioAssay by SRMLSC.
Hits are enriched below; roughly 6.6% of the tested compounds scored in any of these assays.
Ecoli WT expand – E. coli BW25113 growth inhibition, expanded screen | OD600 absorbance | AID 710 | growth inhibition, % at 100 µM | 98,000 compounds, 0.15% hits;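 active = growth inhibition above about 50% at one test dose, limit read from the data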;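 also: growth measured after 20 h incubation at 37 °C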
Ecoli tolC – blocks growth of E. coli BW25113 tolC mutant | OD615 | 65,000 compounds, 2.2% hits | AID 573 | growth inhibition, % at 10 µM (by protocol);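 active = growth inhibition at or above a cutoff equal to the mean over every tested compound plus 3 SD, cut at about 60% in these data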;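 also: growth measured after 20 h incubation at 37 °C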
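signal = optical density read at 615 nm | test system = E. coli ΔtolC::kan strain BW25113 | timing = 20 h compound exposure of bacteria at 37 °C | buffer or medium = LB medium plus 50 µg/mL kanamycin | compound dosing = 10 µM final, single dose | evaluation = % inhibition of E. coli growth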
PostGolgi ctrl – growth of the yeast control strain, post-Golgi counter-screen; inhibition, % at 10 µM; efflux-deficient yeast background strain, growth absorbance A615, 16 h; 98,000 compounds, 5% hits; AID 738
PostGolgi yeast – growth inhibition of a yeast mutant, post-Golgi transport screen; post-Golgi transport phenotypic cell assay; inhibition, % at 10 µM; 98,000 compounds, 0.9% hits; AID 739;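 also: yeast cells grown in 1536-well plates; yeast grown about 18 h at 30C before absorbance read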
Her2 expr inh – Her2 kinase expression inhibition. 65,000 compounds, 0.69% hits. P04626. HER2 level % of control, % at 10 µM. SKBR-3 HER2 protein level, AlphaScreen, 18-24 h; active compounds read low;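 active = HER2 level under 5% of the carrier-only control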;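 also: 100% = DMSO carrier and 0% = 500 nM PU-H71 HSP90 inhibitor; lower value means stronger loss of Her2 protein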
* hit, by the source's call; . = no result shown. Rule as the data show it, unless noted: active = inhibition above about 30%; inactive = the rest.

SMILES	Ecoli WT expand	Ecoli tolC	PostGolgi ctrl	PostGolgi yeast	Her2 expr inh
COC(=O)C1=C(C)NC(=O)NC1c1cccc(OC)c1OCc1ccccc1 (configuration not stated)	-4	.	15	6	.
COc1ccccc1-n1c(C)nnc1SCC(=O)Nc1cccc(C(C)=O)c1	4	0	8	5	93
COc1ccc2c(-c3ccccc3)cc(N3CCOCC3)nc2c1	-14	100*	14	9	76
O=C1CC2(CON=C2c2ccc(F)cc2)C(=O)N1c1ccc(F)cc1 (configuration not stated)	4	-22	33*	5	95
COc1cccc(-c2cc(C(=O)N3CC4(C)CC3CC(C)(C)C4)no2)c1 (configuration not stated)	-9	80*	21	-2	60
Cc1cccc(OCC(O)Cn2c(NCc3cccnc3)nc3c2c(=O)[nH]c(=O)n3C)c1 (configuration not stated)	-8	-18	21	4	94
CCOc1cc(S(=O)(=O)N2CCN(Cc3ccccc3)CC2)ccc1Br	1	64*	29	10	71
N#Cc1cn(CCOc2ccccc2F)c2ccccc12	-5	74*	58*	-3	108
COc1cc(OC)c(NC2c3ccccc3C(=O)N2c2cc(C)ccn2)cc1Cl (configuration not stated)	-8	22	33*	5	107
Cn1cc([N+](=O)[O-])c(C(=O)Nc2nc(-c3ccc(Cl)cc3)cs2)n1	-5	.	40*	1	.
COc1ccccc1N=c1oc2cc(O)ccc2cc1C(N)=O	0	16	4	-5	48
Cc1c(N2C(=O)C(C)SC23C(=O)Nc2ccccc23)c(=O)n(-c2ccccc2)n1C (configuration not stated)	-1	-3	4	1	86
CCOc1ccccc1-c1nn2c(Cc3ccccc3)nnc2s1	-9	99*	78*	8	76
CCCCn1c(=O)n(Cc2cccc(F)c2)c(=O)c2c1ncn2Cc1ccco1	-6	65*	39*	-10	119
O=C(CCN1C(=O)c2ccccc2C1=O)N1CCN(C2c3ccccc3-c3ccccc32)CC1	2	.	53*	-1	.
COc1ccc(-n2nnnc2S(=O)(=O)Cc2ccc(C(=O)O)cc2)cc1	4	5	18	-2	36
Nc1cc(N)c(OCC(F)(F)F)cc1OCC(F)(F)F	13	-14	-2	30*	56
CCOC(=O)C1CCN(C(=O)Cn2cccc2C(=O)c2ccccc2)CC1	-7	.	7	4	.
CCOc1ccccc1N1CCN(C(=O)c2cccc(-c3ccc(O)cc3)c2)CC1	-5	20	99*	5	70
Cc1ccc2c(c1)N(CCCC(=O)NCCCN1CCCC1=O)C(=O)CO2	.	-2	.	.	117
COc1ccc(NC(=O)N2CCC(c3nc(-c4cccs4)no3)CC2)cc1	8	20	-4	15	95
CC(=O)Oc1ccc(C(=O)Nc2nnc(C)s2)cc1	-18	2	2	30*	110
CC(Sc1nnnn1-c1ccccc1)C(=O)Nc1ccc(Cl)cn1 (configuration not stated)	-7	12	-3	1	106
CN(C)c1ccc(-c2nn3c(-c4ccncc4)nnc3s2)cc1	.	84*	.	.	77
CCCCOC(=O)Nc1sc2c(c1C(=O)OC)CCC2	.	34	.	.	95
SMILES	Ecoli WT expand	Ecoli tolC	PostGolgi ctrl	PostGolgi yeast	Her2 expr inh
CCCCn1c(CN(Cc2ccccc2)Cc2ccccc2)nc2c1c(=O)n(C)c(=O)n2C	.	44	.	.	64
O=C(CCN1CCN(CCC(=O)c2ccccc2)CC1)c1ccccc1	.	0	.	.	84
Cc1ccc(O)c(C(=O)CC(=O)c2cccc(F)c2)c1	16	100*	34*	8	41
CCNc1nc(SCCOc2ccc(C)cc2)nc(N(C)C)n1	-5	24	8	-10	109
Cc1ccc2nc3c(cc2c1)CN(Cc1ccco1)C(=NCC1CCCO1)S3 (configuration not stated)	-3	18	43*	-1	56
CC(=O)NC(CCS(C)(=O)=O)C(=O)Nc1cccc(C(C)=O)c1 (configuration not stated)	-2	-5	-6	3	78
COc1ccc(OC)c(-n2c(SCC(=O)NCc3ccco3)nnc2-c2c[nH]c3ccccc23)c1	-7	33	4	1	58
Cn1c(Cl)cnc1C1CC(=O)c2cc(Cl)ccc2O1 (configuration not stated)	-3	5	38*	-2	-15*
O=c1cccc(-c2ccccc2)[nH]1	8	-21	6	-2	-26*
O/N=C/c1cc(Br)ccc1OCc1cccc(F)c1	10	.	35*	10	.
